# In ChEMBL document CHEMBL4513216, “Probing the Open Global Health Chemical Diversity Library for Multistage-Active Starting Points for Next-Generation Antimalarials” (ACS Infect Dis, 2020):
# Assay: Toxicity liver stage against HepG2, at 10uM
# Format: cell-based
# Set-up: test concentration 10 uM, cell line HepG2-A16-CD81EGFP
# Settings: human, HepG2-A16-CD81EGFP cells; read-out: INHIBITION
# How it was run: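 Uninfected HepG2-A16-CD81EGFP cells, 3 × 10^3 per well, 1536-well, plated on prespotted compound at 10 μM final, parasite-free screening media added to match infected plates; puromycin 10 μM positive, DMSO 0.5% negative; run in parallel with 48 h PbLuc assay at 37 °C, 5% CO2; viability by CellTiter-Glo luminescence, normalized to controls.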
row,SMILES,cytotoxicity at 10 µM
1,CCN(CC)S(=O)(=O)c1ccc(C(=O)NC(C)(C)C)cc1,-6.79%
2,N#Cc1ccc(CN2C[C@@H](F)[C@@H](OCc3nc4cnccc4[nH]3)C2)cc1,-3.67%
3,O=C(NC[C@H]1CCCC[C@H]1O)c1cccc2[nH]c(-c3cccs3)nc12,-6.95%
4,COc1ccc2c(ccn2CCC(=O)NCCC(=O)O)c1,6.81%
5,O=C1CCSCC(C(=O)N2CCC(O)CC2)N1 (stereo unspecified),-4.2%
6,Cn1cccc1C(=O)NC[C@H]1C[C@@H]2CN(C(=O)c3ccno3)C[C@H]2O1,0.903%
7,O=C(NCC1CC[C@@]2(CNCCOC2)O1)c1cccnc1 (stereo partly specified),2.32%
8,CCS(=O)(=O)N1CCc2ncnc(C)c2CC1,-0.0192%
9,CCN1CCC2(COCc3c(C)nc(N4CCOCC4)nc32)C1 (stereo unspecified),-141%
10,CNC(=O)[C@@]12CCCN(c3ncccn3)[C@@H]1CN(c1ncc(F)cn1)C2,-1.43%
11,Cc1ccccc1CSc1ncc(Br)c(C(=O)O)n1,6.99%
12,CSc1nc2cc(C)n(CC(N)=O)c2c(=O)n1CC(C)C,-11.3%
13,CCn1nccc1CN(C)c1[nH]cnc2nc(C)nc1-2,-7.97%
14,CCN(CC)C(=O)CSc1nc2cc(C)nc-2c(O)n1CC,6.58%
15,Cc1cc(C(F)(F)F)nn1CC(C)C(=O)NC(C)C (stereo unspecified),10%
16,Cc1ccc(-c2ccccc2CC2(C(=O)NC(C)C)CCCNC2)cc1 (stereo unspecified),2.73%
17,COCC(=O)N1CCCC1c1cccc(Nc2ncc(C)s2)n1 (stereo unspecified),-17%
18,c1cnc(C2CCCN2c2cnccn2)cn1 (stereo unspecified),-22.6%
19,Cc1cccc(CN2CCCC2(C(N)=O)c2cnccn2)n1 (stereo unspecified),-21.9%
20,CC(=O)N1CCC(c2nccnc2-c2ccc(C(=O)O)cc2)CC1,11.1%
21,Cc1nonc1C(=O)N1CCCC(c2ncncc2-c2ccncc2)C1 (stereo unspecified),1.41%
22,CC(CN1CCOC1=O)NC(=O)c1cccc(C#N)c1 (stereo unspecified),-8.37%
23,CCCOc1ccc2c(c1)OCC(CNC1CCc3ncnn3C1)=C2 (stereo unspecified),-6.63%

row,SMILES,cytotoxicity at 10 µM
1,COc1c(CNCC(=O)N2CCN(C)CC2)c(C(C)C)nn1C,7.45%
2,COCCN(CCOC)C(=O)c1cnn(C)c1-n1c(C)ccc1C,-144%
3,Cc1nc(CN2CCCCC2Cn2cccn2)nc2ccccc12 (stereo unspecified),-41.5%
4,CCOCCNC(=O)CCC1CCCO1 (stereo unspecified),-122%
5,CCc1nc(CSc2nnc(N)n2C2CC2)no1,6.12%
6,CCCN(CC1COc2ccccc2O1)C(=O)C1=NN(C)C(=O)CC1 (stereo unspecified),-41%
7,CC(C)C(NC(=O)Nc1cnn(CC(N)=O)c1)c1ccc(Cl)cc1 (stereo unspecified),7.51%
8,CC(C)N1CCC(NC(=O)NCCC(=O)NCc2ccccc2)C1 (stereo unspecified),-0.986%
9,CCc1nc2n(n1)CC(NCc1cc3ccccc3o1)CC2 (stereo unspecified),3.77%
10,CC(C(=O)Nc1ccccc1Sc1ccccc1)S(C)(=O)=O (stereo unspecified),-1.7%
11,CCc1nc(CN(C)CC(=O)N(C)C2CC2)cs1,-3.54%
12,COc1ccc(C)cc1C(=O)NC1(C#N)CCOCC1,1.98%
13,CN(C(=O)Cn1nc(-c2ccc(F)cc2)oc1=O)c1ccccc1,-0.267%
14,CC(=O)N1CCCN(C(=O)Cc2ccc3c(c2)OCO3)CC1,-15.1%
15,Cc1csc(C2CCCCN2C(=O)CCCn2cncn2)n1 (stereo unspecified),-8.23%
16,Cn1cc(C(=O)Nc2cccc(F)c2)ccc1=O,-9.66%
17,Cc1ccc(C(C)NC(=O)N2CCNC(=O)CC2)cc1F (stereo unspecified),18.9%
18,OC(COCc1ccccc1)CSc1nnc2ccccn12 (stereo unspecified),2.95%
19,CC1CCN(S(=O)(=O)c2cccnc2)c2ccccc2S1 (stereo unspecified),5%
20,CC(C)N(C)CCNC(=O)N(C)CC1CCOCC1,-17.2%
21,Cc1cnccc1CCNC(=O)Nc1cnc(N(C)C)nc1,7.75%
22,Cc1cc(=O)n2nc(Oc3ccc(F)c(F)c3)sc2n1,-15.8%
23,CC(c1ncc(-c2ccccc2)o1)N1CCN(C(=O)C(C)(C)C)CC1 (stereo unspecified),17.4%

row,SMILES,cytotoxicity at 10 µM
1,CSCCC(NC(=O)c1ccc2ccccc2n1)C(=O)O (stereo unspecified),-3.09%
2,CS(=O)(=O)CCCNC1(c2ccc(Br)cc2)CCC1,-0.0862%
3,O=C(CCc1ccsc1)N(Cc1ccccn1)C1CC1,-4.87%
4,Cn1cnc2c1CCN(CC(O)c1ccc3c(c1)OCCO3)C2 (stereo unspecified),-13.7%
5,CCS(=O)(=O)CC(=O)NC(c1ccc(F)cc1)C1CCCC1 (stereo unspecified),4.57%
6,Cc1cc(CNC(=O)N2CCN(c3nc(C)c(C)s3)CC2)no1,-1.01%
7,CS(=O)(=O)N1CC[C@H]2OCC[C@@]2(C(=O)NCC2CC2)C1,-98.2%
8,CC(=O)N1CC[C@H]2OCC[C@@]2(C(=O)NCc2cnc(C)cn2)C1,-106%
9,CC(C)CC(=O)N1CC[C@@H]2CN(Cc3cccnc3)S(=O)(=O)[C@@H]2CC1,-103%
10,O=C(CC1CC1)N1CCC2(COCc3cnc(-c4cccnc4)nc32)C1 (stereo unspecified),-106%
11,Cn1ccc(-c2cc(C(=O)N3CCC(O)CC3)c3ccccn23)n1,-98.3%
12,c1cc(CN2CCCn3nnc(COCC4CC4)c3C2)ccn1,-113%
13,COCCO[C@H]1CCN(C(=O)c2ccc[nH]2)[C@H]1Cc1ccncc1,-5.46%
14,Cc1ccccc1CSc1nc(N)cc(N2CCC(CC(N)=O)CC2)n1,-10.4%
15,O=c1cc(CN2CC[C@@]3(O)CCCC[C@H]3C2)c2cccc3c2n1CCC3,-0.948%
16,Fc1ccc2[nH]c(C3CCCN3Cc3c[nH]cn3)nc2c1 (stereo unspecified),0.786%
17,COCC[C@]1(O)CCN(c2ncc(Cl)cc2F)C[C@H]1C,12.8%
18,c1ccc(C2CCCCN2Cc2nc(-c3cnccn3)no2)nc1 (stereo unspecified),-8.04%
19,OCCc1cn(CC2CCCN(Cc3nccs3)C2)nn1 (stereo unspecified),-6.51%
20,Cc1cc(NCCCC(F)(F)F)n2nc(C)cc2n1,0.894%
21,O=C1CN(C(=O)CC2c3ccccc3CCc3ccccc32)CCN1,9.98%
22,COc1cccc(-c2n[nH]cc2C(=O)NC(C)CC(=O)O)c1 (stereo unspecified),-8.91%
23,COc1cccc(OC2CN(C(=O)C3CCCN(C(=O)N(C)C)C3)C2)c1 (stereo unspecified),0.754%

row,SMILES,cytotoxicity at 10 µM
1,Cc1ccc(-c2ncc(C(=O)N3CCC[C@H](N)C3)c(O)n2)cc1,-7.14%
2,CN(C)C(=O)N1CC[C@]2(O)CCN(C(=O)c3ccc(C#N)nc3)C[C@@H]2C1,-51%
3,Cn1cc2ncn(CCC3CCN(Cc4ccccc4)C3)c(=O)c2n1 (stereo unspecified),1.28%
4,CS(=O)(=O)CC1CCCN(C(=O)Cn2cccc(C(F)(F)F)c2=O)C1 (stereo unspecified),4.1%
5,CN1CCCN(Cc2nc(Cc3ccccc3)n[nH]2)CC1,-7.47%
6,Cc1cnc(N)nc1N1CCN(CCCO)CC1,0.761%
7,CN1CCCN(C(=O)c2csc(-c3ccc(C(F)(F)F)cc3)n2)CC1,-5.81%
8,CCC(CO)N(C/C(C)=C/c1ccco1)Cc1ccsc1 (stereo unspecified),1.12%
9,CN(C)c1nc2c(c(N3CCC4(CCCNC4=O)C3)n1)CCCC2 (stereo unspecified),-5.81%
10,CC(C)Cn1cncc1CNC(=O)c1cccc(CC2CCNCC2)c1,-4.47%
11,CCN1CCN(CCCNc2ncccn2)CC1,3.41%
12,CCCN(Cc1cccnc1)C(=O)C1CCCN(C)C1 (stereo unspecified),9.77%
13,COc1nccc(N2CC[C@@H](N3CCCCCC3)[C@H](O)C2)c1C#N,-152%
14,c1ccc(CN2CCC(NCCSc3ncn[nH]3)C2)cc1 (stereo unspecified),-2.76%
15,CC(C)(C)NS(=O)(=O)c1ccc(NC(=O)C2CC2)cc1,-6.73%
16,Cc1cccnc1CN1CCOC(Cc2cccc3ccccc23)C1 (stereo unspecified),-2.43%
17,CC(=O)NCC1CCC2(CCN(c3nccc(C4CCCC4)n3)CC2)O1 (stereo unspecified),-4.43%
18,CC(C)c1cc(C(=O)N2CCN(CC3CC3)[C@@H]3CS(=O)(=O)C[C@@H]32)on1,3.05%
19,Cn1ccnc1CN1CCCC(Cc2ccccn2)C1 (stereo unspecified),2.75%
20,C=C(C)CN1CCN(Cc2nccn2C)C(C)C1 (stereo unspecified),-14.6%
21,CCOc1ncccc1C(=O)N1CCCC(n2nc(C)nc2C)C1 (stereo unspecified),-8.47%
22,Cc1ccc(NS(=O)(=O)c2cc3c(c(C(=O)O)c2)OCCO3)c(F)c1,-9.36%
23,CC(C)c1nccn1C1CCCN(C(=O)c2cccc3c2OCO3)C1 (stereo unspecified),-7.71%

row,SMILES,cytotoxicity at 10 µM
1,COc1cc(CNCc2c(C)nn(C)c2N(C)C)ccn1,-9.48%
2,CNC(=O)N1CCC2(CC1)CN(C(C)C)Cc1cc(F)ccc12,-2.82%
3,O=C(c1ccoc1)N1CCCC2(CCC(=O)N2Cc2cccnc2)C1 (stereo unspecified),-4.41%
4,Cn1cc(N2CC3(CCN(CC4CCC4)CC3)OCC2=O)cn1,-0.269%
5,Cc1cnc(N2CCN3C[C@H](OCc4cccc(C)n4)C[C@H]3C2)nc1,-1.25%
6,CCCNC(c1ccc(F)cc1)c1cccnc1 (stereo unspecified),3.41%
7,CNC(=O)CN1CCCC12CCN(C(=O)c1ccc(F)cc1)CC2,5.03%
8,CNC(=O)[C@@H]1C[C@H]2CN(Cc3csc(C)n3)C[C@H]2N1C(C)C,7.08%
9,Cc1ccc(CN2CC[C@@H](O)[C@@H]2Cc2ccccc2)o1,1.73%
10,O=C1N(CC2CC2)CCC12CCCN(c1ncc(F)cn1)C2 (stereo unspecified),4.79%
11,Cc1ccc(CN2Cc3nnn(C)c3C(COCC(=O)N(C)C)C2)s1 (stereo unspecified),10.1%
12,CCN1CC2(CC1=O)CN(Cc1ccc(C)o1)CCN(C(=O)C(C)C)C2 (stereo unspecified),2.84%
13,CC(C)CC(=O)N1CC[C@H]2N(C)CC[C@@]2(C(=O)Nc2ccccc2)CC1,-4.71%
14,COc1cc(N2C[C@@H]3COC[C@]3(COc3cccnc3)C2)ncn1,2.13%
15,Cc1ccc(CN2CCn3c(C(=O)N(C)C)cnc3C2)s1,5.97%
16,COCC(=O)N1CCC2(CC1)CCN(Cc1ccccn1)C2=O,1.62%
17,CC(C)N1CCO[C@@H]2CN(S(=O)(=O)c3cccs3)CC[C@@H]2C1,5.9%
18,COC(=O)c1ccc(CN(C(C)C)C(C)C)o1,2.21%
19,CCOc1ncnc2c1CCN(C(=O)CN(C)C)CC2,-5.12%
